The test system of series [1] is Vero. Put plainly: Selectivity index, ratio of IC50 for African green monkey Vero cells to IC50 for human PC3 cells. In kind it is functional. In a few lines: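 Suspension cells were seeded at 1.5 × 10^4 per well and adherent lines at 70–75% confluence, then exposed to a range of concentrations. MTT was added 3 h before the end, formazan dissolved in DMSO, and OD read at 570 nm (reference 620 nm). Growth inhibition was taken relative to untreated cells. IC50 came from the MTT data; SI = IC50 in Vero cells / IC50 in the tumour line.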

A short description of series [2]: Cytotoxicity against human LS180 cells assessed as cell growth inhibition at 30 uM after 48 hrs by MTT assay. The note with it: LS180, 48 h, read-out: GI. Format: functional. In a few lines:
(§1)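 Adherent lines at 70–75% confluence, grown at 37 °C in 5% CO2 with 10% FCS. Exposed 48 h to compound in DMSO (vehicle <0.2% v/v). MTT dye added 3 h before termination; formazan dissolved in DMSO, OD 570 nm with 620 nm reference. Growth inhibition expressed as % of untreated; IC50 taken from the dose series.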
(In general: Tetrazolium assays rely on reduction of a dye to a coloured formazan, in cell work by metabolically active cells.)

Series [3] can be described thus: Cell cycle arrest in human HL60 cells assessed as accumulation at subG0 phase at 5 uM after 24 hrs by propidium iodide-DNA fluorescence based FACS analysis (reference value: 5 %). The conditions noted are these: HL-60.
In series [4] the test system is HL-60. Put plainly: Induction of apoptosis in human HL60 cells assessed as loss of mitochondrial membrane potential at 0.5 uM after 24 hrs by Rh123 dye-based FACS analysis (reference value: 5%). In kind it is functional. Background: A flow cytometer gives signals particle by particle.
A short description of series [5]: Cytotoxicity against human PC3 cells assessed as cell growth inhibition after 48 hrs by MTT assay. In kind it is functional, cell-based. The conditions noted are these: PC-3, 48 h. In a few lines:
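Exposed 48 h to compound in DMSO (vehicle <0.2% v/v). MTT dye added 3 h before termination; formazan dissolved in DMSO, OD 570 nm with 620 nm reference. Growth inhibition expressed as % of untreated; IC50 taken from the dose series.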

The nature of series [6]: Cell cycle arrest in human HL60 cells assessed as accumulation at G1 phase at 5 uM after 24 hrs by propidium iodide-DNA fluorescence based FACS analysis (reference value: 46 %). In kind it is functional. The conditions noted are these: HL-60. An outline of the steps: (§2)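 HL-60 cells seeded at 0.5 × 10^6 cells/ml, exposed 24 h to compound (DMSO vehicle, <0.2% v/v). Pelleted at 400×g, PBS-washed, fixed in 70% ethanol at 4 °C overnight. RNase A treatment at 37 °C for 1.30 h, then propidium iodide staining for 20 min. Flow cytometry on 10,000 events, FL2-A vs FL2-W; subG0 (apoptotic) and phase populations gated.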

Series [7] can be described thus: Cell cycle arrest in human HL60 cells assessed as accumulation at G2 phase at 0.2 uM after 24 hrs by propidium iodide-DNA fluorescence based FACS analysis (reference value: 1 %). In kind it is functional. The conditions noted are these: HL-60. In a few lines:
as §2

The test system of series [8] is HL-60. Put plainly: Induction of apoptosis in human HL60 cells assessed as loss of mitochondrial membrane potential at 0.2 uM after 24 hrs by Rh123 dye-based FACS analysis (reference value: 5%). In kind it is functional.
A short description of series [9]: Cytotoxicity against human HL60 cells assessed as cell growth inhibition at 30 uM after 48 hrs by MTT assay. In kind it is functional. The note with it: HL-60, 48 h, read-out: GI. In a few lines: (§3)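 HL-60 suspension cells, 1.5 × 10^4 per well, grown at 37 °C in 5% CO2 with 10% FCS. Treated 48 h with compound in DMSO (vehicle <0.2% v/v). MTT added 3 h before the end. Formazan dissolved in DMSO and read at 570 nm (reference 620 nm). % growth inhibition computed against untreated cells; IC50 taken from the concentration series.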

The nature of series [10]: Cytotoxicity against human MIAPaCa2 cells assessed as cell growth inhibition at 50 uM after 48 hrs by MTT assay. Format: functional. The conditions noted are these: MIA PaCa-2, 48 h, read-out: GI. In a few lines: as §1
Series [11] can be described thus: Cytotoxicity against human HL60 cells assessed as cell growth inhibition at 50 uM after 48 hrs by MTT assay. Format: functional. The note with it: HL-60, 48 h, read-out: GI. An outline of the steps:
as §3

Series [12] in a line: Cell cycle arrest in human HL60 cells assessed as accumulation at subG0 phase at 5 uM after 24 hrs by propidium iodide-DNA fluorescence based FACS analysis (reference value: 5 %). The conditions noted are these: HL-60. Format: functional. An outline of the steps:
as §2

Series [13] in a line: Cytotoxicity against human HepG2 cells assessed as cell growth inhibition at 0.5 uM after 48 hrs by MTT assay. In kind it is functional. The note with it: HepG2, 48 h, read-out: GI. In a few lines:
as §1

A short description of series [14]: Cytotoxicity against human LS180 cells assessed as cell growth inhibition at 10 uM after 48 hrs by MTT assay. In kind it is functional. The conditions noted are these: LS180, 48 h, read-out: GI. In a few lines:
as §1

Series [15] can be described thus: Cytotoxicity against human HepG2 cells assessed as cell growth inhibition at 1 uM after 48 hrs by MTT assay. Format: functional. The conditions noted are these: HepG2, 48 h, read-out: GI. In a few lines: as §1
Series [16] can be described thus: Cytotoxicity against human HepG2 cells assessed as cell growth inhibition at 10 uM after 48 hrs by MTT assay. In kind it is functional. The conditions noted are these: HepG2, 48 h, read-out: GI. An outline of the steps: as §1
Series [17] is described as follows: Aqueous solubility of the compound at pH 7. In kind it is physicochemical.
Series [18] has as its system HL-60. Put plainly: Induction of apoptosis in human HL60 cells assessed as condensation of nuclei after 24 hrs by hoechst 33258 staining-based microscopic analysis. In kind it is functional, cell-based. An outline of the steps:
(§4)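 HL-60 cells at 0.5 × 10^6/ml were treated for 24 h with […] compound in DMSO vehicle (<0.2%). Cells were fixed in cold acetic acid:methanol (1:3) for 1 h on ice, spread on slides and air-dried overnight. Slides were stained with Hoechst 33258 for 30 min, mounted in glycerol:PBS and viewed by fluorescence microscopy at 20×. Morphology was checked by phase contrast. One of three experiments shown.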

A short description of series [19]: Cytotoxicity against human MIAPaCa2 cells assessed as cell growth inhibition at 1 uM after 48 hrs by MTT assay. Format: functional. The note with it: MIA PaCa-2, 48 h, read-out: GI. An outline of the steps: as §1
The test system of series [20] is HL-60. The series can be described thus: Induction of apoptosis in human HL60 cells assessed as cell shrinkage after 24 hrs phase contrast microscopic analysis. In kind it is functional, cell-based. In a few lines:
(§5)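 HL-60 cells at 0.5 × 10^6 cells/ml treated 24 h with compound at 0.2, 0.5, 1 or 5 (DMSO vehicle). Treated and control cells photographed under a phase contrast microscope at 20× and scored for morphology.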

For series [21], the system named is HL-60. The series can be described thus: Induction of apoptosis in human HL60 cells assessed as induction of apoptotic bodies at 0.5 uM after 24 hrs by hoechst 33258 staining-based microscopic analysis. Format: functional, cell-based. An outline of the steps:
as §4

Series [22] is described as follows: Cytotoxicity against human PC3 cells assessed as cell growth inhibition at 0.5 uM after 48 hrs by MTT assay. Format: functional. The note with it: PC-3, 48 h, read-out: GI. An outline of the steps:
as §1

The test system of series [23] is HL-60. The series can be described thus: Induction of apoptosis in human HL60 cells assessed as blebs formation after 24 hrs phase contrast microscopic analysis. Format: functional, cell-based. In a few lines:
as §5

Series [24] can be described thus: Cytotoxicity against human PC3 cells assessed as cell growth inhibition at 10 uM after 48 hrs by MTT assay. Format: functional. The note with it: PC-3, 48 h, read-out: GI. In a few lines:
as §1

A short description of series [25]: Cytotoxicity against human LS180 cells assessed as cell growth inhibition at 1 uM after 48 hrs by MTT assay. Format: functional. The note with it: LS180, 48 h, read-out: GI. In a few lines: as §1
Series [26] in a line: Cytotoxicity against human PC3 cells assessed as cell growth inhibition at 1 uM after 48 hrs by MTT assay. Format: functional. The note with it: PC-3, 48 h, read-out: GI. In a few lines: as §1
Series [27] can be described thus: Cell cycle arrest in human HL60 cells assessed as accumulation at subG0 phase after 24 hrs by propidium iodide-DNA fluorescence based FACS analysis. Format: functional. The conditions noted are these: HL-60. In a few lines:
as §2

Series [28] in a line: Cytotoxicity against human MIAPaCa2 cells assessed as cell growth inhibition at 10 uM after 48 hrs by MTT assay. The conditions noted are these: MIA PaCa-2, 48 h, read-out: GI. Format: functional. In a few lines:
as §1

Series [29] is described as follows: Lipophilicity, log P of the compound at pH 7. In kind it is physicochemical. The conditions noted are these: buffer.

Calls of active or inactive are those of the source. No cut-off for these calls is given here.

As to `C[C@H]1[C@@H](O)O[C@@H]2O[C@@]3(C)CC[C@H]4[C@H](C)CC[C@@H]1[C@@]24OO3` [ARTENIMOL], in [1], the “Ratio IC50” value is on record as 25. For the same molecule, the values for the inhibition of growth at 30 µM in series [2] and in [9] were 32% and 91%, respectively. For the same molecule, the Activity in series [3] amounted to 27%; in [4] it was 20%; in series [6] it was 75%; in [7] it was 2%; in [8] it was 8%; in series [12], 27%. The IC50 (commonly the point on the concentration scale where inhibition reaches its midpoint) in [5] was over 100 µM. The inhibition of growth at 50 µM came out at 71% in series [10] and 93% in series [11].

For `C[C@H]1[C@@H](OCCOc2ccc(/C=C/C(=O)c3ccc(O)cc3)cc2)O[C@@H]2O[C@@]3(C)CC[C@H]4[C@H](C)CC[C@@H]1[C@@]24OO3`, the inhibition of growth at 0.5 µM came to 20.2% in [13] and 19.3% in [22]. Further, the inhibition of growth at 10 µM in series [14] was 36.6%; in series [16], 60.4%; in [24], 41.5%; in series [28] it was 16.8%. The inhibition of growth at 1 µM came to 23.8% in [15], 9.1% in series [19], 36.5% in series [25] and 25.4% in [26]. For the same molecule, the solubility (as a rule, the dissolved amount per volume that the medium holds) in [17] is over 100 µg/mL. Moreover, the “Ratio IC50” value in [1] is on record as 82. Besides, the inhibition of growth at 30 µM in [2] was 55.2%; in [9] it was 90.1%. Further, the Activity result is “Dose-dependent effect” in series [18]; 95% in series [3]; 27% in series [4]; “Dose-dependent effect” in [20]; “Dose-dependent effect” in series [23]; 55% in series [6]. Further, the Activity in series [7] is 5%; in series [8], 9%; in [27], “Dose-dependent effect”; in series [12] it was 95%. The IC50 in [5] came to 14 µM. In series [21], the result was Active. The figures for the inhibition of growth at 50 µM in series [10] and in series [11] were 88.8% and 93.6%, respectively. Besides, the logP (as a rule, the decadic logarithm of the partition coefficient of the neutral form, usually between octanol and water) in series [29] is on record as -5.96.

Regarding `C[C@H]1[C@@H](OCCOc2cccc(C(=O)/C=C/c3ccc(O)cc3)c2)O[C@@H]2O[C@@]3(C)CC[C@H]4[C@H](C)CC[C@@H]1[C@@]24OO3`, the results for the inhibition of growth at 0.5 µM in series [13] and in series [22] were 25.2% and 15.2%, respectively. The inhibition of growth at 10 µM turned out to be 27.2% in [14], 37.7% in series [16], 29.6% in series [24] and 15.1% in [28]. Further, the inhibition of growth at 1 µM in series [15] turned out to be 29.6%; in series [19], 13%; in series [25], 24.7%; in [26] it was 22.8%. The molecule also displayed a solubility in series [17] of over 100 µg/mL. Further, the “Ratio IC50” value in [1] worked out at 80. Further, the inhibition of growth at 30 µM in series [2] is 25.2%; in [9], 93.3%. The Activity result in [18] is “Dose-dependent effect”; in series [4], 34%; in series [20] it was “Dose-dependent effect”; in [23], “Dose-dependent effect”; in series [6], 64%; in series [7] it was 6%. In addition, the results for the Activity in series [8], in [27] and in series [12] were 7%, “Dose-dependent effect” and 70%, respectively. For the same molecule, the IC50 in [5] was 18 µM. The result in series [21] was Active. Also, the figures for the inhibition of growth at 50 µM in [10] and in series [11] were 88.6% and 94.8%, respectively. Also, the logP in series [29] is reported as -5.96.

Values taken from ChEMBL document CHEMBL3865799, “Synthesis of a series of novel dihydroartemisinin monomers and dimers containing chalcone as a linker and their anticancer activity” (Eur J Med Chem, 2016).
